Data published in ChEMBL document CHEMBL2331355, “Synthesis, structure activity relationship and mode of action of 3-substitutedphenyl-1-(2,2,8,8-tetramethyl-3,4,9,10-tetrahydro-2H,8H-pyrano[2,3-f]chromen-6-yl)-propenones as novel anticancer agents in human leukaemia HL-60 cells” (Eur J Med Chem, 2013).
The source made the active and inactive calls. The rule behind the calls is not given here.

How the values were obtained:
HL-60 [1] = test: Cell cycle arrest in human HL60 cells assessed as G2/M phase cells at 15 uM after 24 hrs by PI staining-based flow cytometric analysis (reference value: 3%); assay type: functional
MIA PaCa-2 = test: Cytotoxicity against human MIAPaCa2 cells after 48 hrs by MTT assay; assay type: functional, cell-based; details: MIA PaCa-2, 48 h
Method in brief: (§1)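 MTT assay in 96-well plates, 48 h exposure across 1–100 µM. OD read at 570 nm against a 620 nm reference. Untreated control OD taken as 100% viability. IC50 derived from the concentration–response curves. Mean ± SD, n = 8 wells, from three independent experiments.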

HL-60 [2] = test: Induction of apoptosis in human HL60 cells assessed as apoptotic bodies at 20 uM after 24 hrs by Hoechst 33258 staining; assay type: functional, cell-based
Method in brief: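 HL-60 cells (1 × 10⁶/2 ml) treated 24 h at 15 and 20 µM, pelleted at 300 g and washed. Stained with Hoechst 33258, then examined under an inverted fluorescence microscope (10×, UV excitation) for nuclear condensation, blebbing and apoptotic bodies.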

PC-3 [3] = test: Growth inhibition of human PC3 cells at 30 uM after 48 hrs by MTT assay; assay type: functional, cell-based
Method in brief: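 Single-concentration MTT screen at 50 µM over 48 h in 96-well plates. Compounds giving >50% inhibition were rescreened at 30 µM. OD read at 570 nm, reference 620 nm. Result expressed as % growth inhibition versus untreated control. Mitomycin C, adriamycin or 5-fluorouracil used as positive controls. Mean ± SD of three independent experiments.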

HL-60 [4] = test: Cell cycle arrest in human HL60 cells assessed as S phase cells at 15 uM after 24 hrs by PI staining-based flow cytometric analysis (reference value: 49%); assay type: functional
HL-60 [5] = test: Cytotoxicity against human HL60 cells after 48 hrs by MTT assay; assay type: functional, cell-based; details: HL-60, 48 h; method in brief: as §1
HL-60 [6] = test: Cell cycle arrest in human HL60 cells assessed as decrease in G2/M phase cells after 24 hrs by PI staining-based flow cytometric analysis; assay type: functional
HL-60 [7] = test: Cell cycle arrest in human HL60 cells assessed as accumulation of G0/G1 phase cells at 15 uM after 24 hrs by PI staining-based flow cytometric analysis (reference value: 48%); assay type: functional
PC-3 [8] = test: Cytotoxicity against human PC3 cells after 48 hrs by MTT assay; assay type: functional, cell-based; details: PC-3, 48 h; method in brief: as §1
HL-60 [9] = test: Cell cycle arrest in human HL60 cells assessed as G2/M phase cells at 5 uM after 24 hrs by PI staining-based flow cytometric analysis (reference value: 3%); assay type: functional
HL-60 [10] = test: Induction of apoptosis in human HL60 cells assessed as DNA fragmentation at 20 uM after 24 hrs by SDS-PAGE analysis; assay type: functional, cell-based; details: in the assay text read “agarose gel electrophoresis” for “SDS-PAGE analysis”
Method in brief: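 HL-60 cells (2 × 10⁶/3 ml/well) treated at 20 µM for 24 h. Lysed, then digested with RNase (400 µg/ml, 37 °C, 90 min) and proteinase K (200 µg/ml, 50 °C, 1 h). DNA extracted with phenol/chloroform/isoamyl alcohol and alcohol-precipitated. Run on 1.8% agarose gel at 70 V for 1 h, stained with ethidium bromide, and scored for laddering.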

| SMILES | Activity (HL-60 [1]) [%] | IC50 (MIA PaCa-2) [µM] | Activity (HL-60 [2]) | growth inhibition (GI) (PC-3 [3]) | Activity (HL-60 [4]) [%] | IC50 (HL-60 [5]) [µM] | Activity (HL-60 [6]) | Activity (HL-60 [7]) [%] | IC50 (PC-3 [8]) [µM] | Activity (HL-60 [9]) [%] | Activity (HL-60 [10]) |
| --- | --- | --- | --- | --- | --- | --- | --- | --- | --- | --- | --- |
| CC1(C)CCc2cc(C(=O)/C=C/c3cccc([N+](=O)[O-])c3)c3c(c2O1)CCC(C)(C)O3 | 4 | 18 | Active | Active | 25 | 11 | Dose-dependent effect | 71 | 8 | 6 | Active |
| CC1(C)CCc2cc(C(=O)/C=C/c3ccc([N+](=O)[O-])cc3)c3c(c2O1)CCC(C)(C)O3 | 4 | 45 | Active | Active | 43 | 15 | Dose-dependent effect | 53 | 26 | 9 | Active |
